Results published in paper PMC2774623 (Biochemistry, 2008).

B1: NBD1 ΔF508: purified ΔF508 mutated recombinant murine NBD1 of CFTR (spanning sequence 389−673) (protein)
chain: TTGIIMENVTAFWEEGFGELLEKVQQSNGDRKHSSDENNVSFSHLCLVGNPVLKNINLNIEKGEMLAITGSTGSGKTSLLMLILGELEASEGIIKHSGRVSFCSQFSWIMPGTIKENIIGVSYDEYRYKSVVKACQLQQDITKFAEQDNTVLGEGGVTLSGGQRARISLARAVYKDADLYLLDSPFGYLDVFTEEQVFESCVCKLMANKTRILVTSKMEHLRKADKILILHQGSSYFYGTFSELQSLRPDFSSKLMGYDTFDQFTEERRSSILTETLRRFSVDD
B2: NBD1 wt: purified wild-type recombinant murine NBD1 of CFTR (spanning sequence 389−673) (protein)
chain: TTGIIMENVTAFWEEGFGELLEKVQQSNGDRKHSSDENNVSFSHLCLVGNPVLKNINLNIEKGEMLAITGSTGSGKTSLLMLILGELEASEGIIKHSGRVSFCSQFSWIMPGTIKENIIFGVSYDEYRYKSVVKACQLQQDITKFAEQDNTVLGEGGVTLSGGQRARISLARAVYKDADLYLLDSPFGYLDVFTEEQVFESCVCKLMANKTRILVTSKMEHLRKADKILILHQGSSYFYGTFSELQSLRPDFSSKLMGYDTFDQFTEERRSSILTETLRRFSVDD

Target: CK2α catalytic subunit
Assay: SPR
Assay type: binding, human
Conditions: for kd (s^−1) × 10^−3: SPR BIAcoreX, CK2α coupled to CM5 chip, 25 °C, HBS pH 7.4, Langmuir 1:1 model; for association constant ka (as printed in text): SPR, binding to CK2α, unit not given
Method in brief: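 Recombinant human CK2α, expressed in E. coli, amine-coupled to a CM5 chip (1600 RU). Mouse NBD1 analyte, wild type or ΔF508, at 15 μM, flowed at 10 μL/min, 25 °C, in HBS (10 mM Hepes pH 7.4, 150 mM NaCl, 3 mM EDTA, 0.005% P20). Blank-surface response subtracted; rate constants fitted to a 1:1 binding model.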

Molecule | kd (s^−1) × 10^−3 [s^−1 × 10^−3] | association constant ka (as printed in text)
B1 | 0.0877 | 0.96 × 10^3
B2 | 0.335 | 0.135 × 10^3
